pIC50, pKi: −log10 of the molar value.
Tests used:
Hormone-sensitive lipase [1] = target: T1, Hormone-sensitive lipase (Rattus norvegicus, UniProt P15304); assay: Inhibition of rat hormone sensitive lipase assessed as oleic acid release from [3H]triolein by scintillation counting
T1 sequence (P15304 whole entry): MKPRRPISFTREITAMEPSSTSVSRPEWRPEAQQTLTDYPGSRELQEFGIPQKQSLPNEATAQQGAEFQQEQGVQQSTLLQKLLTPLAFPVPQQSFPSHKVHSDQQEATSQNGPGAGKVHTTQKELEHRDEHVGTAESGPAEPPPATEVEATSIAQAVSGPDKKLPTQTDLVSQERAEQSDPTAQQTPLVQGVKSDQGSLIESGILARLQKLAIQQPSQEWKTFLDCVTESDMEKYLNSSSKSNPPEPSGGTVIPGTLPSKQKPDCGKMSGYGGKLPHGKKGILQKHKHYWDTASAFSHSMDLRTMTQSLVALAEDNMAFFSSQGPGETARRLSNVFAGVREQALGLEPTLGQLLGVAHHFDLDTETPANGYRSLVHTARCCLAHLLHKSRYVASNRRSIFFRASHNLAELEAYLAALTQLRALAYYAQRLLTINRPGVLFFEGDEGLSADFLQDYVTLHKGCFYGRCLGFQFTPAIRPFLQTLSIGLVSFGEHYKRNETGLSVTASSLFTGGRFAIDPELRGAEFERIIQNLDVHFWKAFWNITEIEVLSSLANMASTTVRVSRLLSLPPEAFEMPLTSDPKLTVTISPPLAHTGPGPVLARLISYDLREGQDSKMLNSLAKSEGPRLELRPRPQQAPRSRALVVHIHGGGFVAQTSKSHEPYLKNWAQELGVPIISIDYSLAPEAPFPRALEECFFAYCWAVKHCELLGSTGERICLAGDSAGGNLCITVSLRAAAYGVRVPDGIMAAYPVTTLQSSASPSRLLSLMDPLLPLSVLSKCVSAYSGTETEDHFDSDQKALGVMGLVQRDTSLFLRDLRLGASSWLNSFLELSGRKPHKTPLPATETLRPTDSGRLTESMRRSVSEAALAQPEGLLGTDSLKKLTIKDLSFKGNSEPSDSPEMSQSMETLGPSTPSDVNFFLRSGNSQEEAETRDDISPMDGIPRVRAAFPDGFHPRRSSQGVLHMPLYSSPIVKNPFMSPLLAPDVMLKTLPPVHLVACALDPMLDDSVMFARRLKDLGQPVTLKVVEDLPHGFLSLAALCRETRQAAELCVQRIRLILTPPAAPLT
Outline: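 His-tagged rat HSL expressed in baculovirus-infected Sf9 cells, Ni-NTA purified. Enzyme (20–100 nM) preincubated 30 min on ice with inhibitor-containing PC/PI liposomes, no triolein. Substrate: liposomes of 200 μM PC/PI (3:1 w/w) with 500 μM triolein plus 3H-triolein. Buffer: 25 mM Tris, 150 mM NaCl, 0.2 mM EDTA, 1 mM β-mercaptoethanol, pH 7.4, with 0.2% BSA. Run at 37°C. Samples taken every 10 min (6–8 points), oleate extracted and counted. IC50 is the inhibitor level giving 50% activity, in triplicate.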

Hormone-sensitive lipase [2] = target: T1, Hormone-sensitive lipase; assay: Irreversible inhibition of rat hormone sensitive lipase assessed as relative residual activity by kinetic analysis
Outline: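 Recombinant His-tagged rat HSL, no preincubation, added directly at 37°C to liposomes containing both [3H]triolein and inhibitor, at several inhibitor concentrations. Samples every 3–5 min over 30 min. Released oleic acid extracted and measured by scintillation. Residual activity versus inhibitor concentration and time fitted to an irreversible inactivation scheme (k-2 ≈ 0) to obtain binding and inactivation constants.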

Structure (SMILES) | pIC50 (Hormone-sensitive lipase [1]) | pKi (Hormone-sensitive lipase [2])
CCCCCCCCCCCCCCCCOP1(=O)OCCC(C(=O)OC)=C(C)O1 (stereo not given) | 7.22 | –
CCCCCCCCCCCCCCCCOP1(=O)OC(C)=C(C(=O)OC)CCC1(F)F (stereo not given) | < 4.00 | –
CCCCCCCCCCCCCCCC[C@H]1CC[P@@](=O)(OC)OC(C)=C1C(=O)OC | 5.00 | –
CCCCCCCCCCCCCCCO[P@]1(=O)OC[C@@H]2COC(=O)C2=C(C)O1 (racemic) | 6.05 | –
CCCCCCCCCCCCCCCO[P@]1(=O)OC[C@H]2COC(=O)C2=C(C)O1 (racemic) | 7.12 | –
CCCCCCCCCCCCCCCO[P@]1(=O)CC[C@@H]2COC(=O)C2=C(C)O1 (racemic) | 6.35 | –
CCCCCCCCCCCCCCCO[P@]1(=O)CC[C@H]2COC(=O)C2=C(C)O1 (racemic) | 6.33 | –
CCCCCCCCCCCCCCCCO[P@]1(=O)CC[C@@H]2COC(=O)C2=C(C)O1 (racemic) | 5.16 | –
CCCCCCCCCCCCCCCCO[P@]1(=O)CC[C@H]2COC(=O)C2=C(C)O1 (racemic) | 6.44 | –
CCCCCCCCCCCCCCCCCC[C@@H]1CC[P@@](=O)(OC)OC(C)=C1C(=O)OC (relative stereo) | < 4.00 | –
CCCCCCCCCCCCCCCC[C@@H]1CC[P@@](=O)(OC)OC(C)=C1C(=O)OC (relative stereo) | 4.22 | –
CCCCCCCCCCCC[C@@H]1CC[P@@](=O)(OC)OC(C)=C1C(=O)OC (relative stereo) | 4.46 | –
CO[P@]1(=O)OC[C@@H]2COC(=O)C2=C(C)O1 (relative stereo) | < 4.00 | –
CCCCCCCCCCCCCCCCO[P@]1(=O)OC[C@@H]2COC(=O)C2=C(C)O1 (relative stereo) | 7.60 | 7.40
CCCCCCCCCCCCCCCCO[P@]1(=O)OC[C@H]2COC(=O)C2=C(C)O1 (relative stereo) | 6.38 | –
CCCCCCCCCCCC[C@H]1CC[P@@](=O)(OC)OC(C)=C1C(=O)OC (relative stereo) | 4.87 | –
CCCCCCCCCCCCCCCCCC[C@H]1CC[P@@](=O)(OC)OC(C)=C1C(=O)OC (relative stereo) | 4.57 | –
CO[P@@]1(=O)CC[C@H]2COC(=O)C2=C(C)O1 (relative stereo) | 4.00 | –
CO[P@]1(=O)OC[C@H]2COC(=O)C2=C(C)O1 (relative stereo) [CYCLOPHOSTIN] | < 4.00 | –
